# According to paper PMC5600458 (Biochemistry and Biophysics Reports, 2016):
# Tests used:
# trypsin [1] = biological target: T1, trypsin (Bos taurus, UniProt P00760); type: biochemical; details: pH 7.2
# T1 sequence (P00760 24-246): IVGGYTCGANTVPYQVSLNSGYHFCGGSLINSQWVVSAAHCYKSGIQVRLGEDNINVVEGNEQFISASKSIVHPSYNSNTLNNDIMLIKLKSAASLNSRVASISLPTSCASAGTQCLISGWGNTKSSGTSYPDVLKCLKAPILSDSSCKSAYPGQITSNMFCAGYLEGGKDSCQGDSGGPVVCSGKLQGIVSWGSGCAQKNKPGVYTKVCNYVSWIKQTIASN
# Summary of the method: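 Trypsin (78% active by p-nitrophenyl p-guanidobenzoate titration) hydrolysing α-N-benzoyl-L-arginine-p-nitroanilide at 25 °C, [S0] ≪ KM, in 0.1 M buffers (potassium phosphate at pH 7.2; sodium acetate at pH 5.0). At pH 7.2: 88.0 μM substrate, 0.17 μM trypsin, 3.3% DMSO. Inhibitor was added last. Initial rates were taken within 0.5–1 min and fitted to d[P]/dt = vo·Ki/([I]+Ki), ≥3 determinations. Effective molarity = KHK(obs)/KH1.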
# [2] = 13C NMR of stability / Schiff base formation by the free glyoxal inhibitor; type: physicochemical
# [3] = Hydration constants by quantitative 13C NMR; type: physicochemical; details: pH 3.0, 13C NMR
# trypsin [4] = biological target: T1, trypsin; experiment: 13C NMR of trypsin catalysed breakdown of bound glyoxal inhibitor; type: biochemical; details: pH 7.2, in the presence of trypsin
structure (smiles),measurement,setting,value
NC(N)=NCCC[C@H](NC(=O)OCc1ccccc1)C(=O)O [Z-Arg-COOH],Tighter binding than Z-Lys-COOH,trypsin [1],~ 2 fold
NCCCC[C@H](NC(=O)OCc1ccccc1)C(=O)[13CH]=O [Z-Lys-CO^13CHO],Stability of NMR signals,"[2]; pH 3.0, 64 h at 25 °C",no change in the intensity of the NMR signals
same,t1/2 of decrease of inhibitor signals on storage,"[2]; pH 3, storage ~1 year",1850 ± 228 h
same,Half life of Schiff base formation,"[2]; pH 7.2, 25 °C",11.2 h
same,1st order rate constant of Schiff base formation,"[2]; pH 7.2, 25 °C, 20 mM potassium phosphate buffer",0.062 ± 0.016 h⁻¹
same,Half life of Schiff base formation,[2]; pH 10.4,0.15 h
same,1st order rate constant of Schiff base formation,"[2]; pH 10.4, 20 mM sodium bicarbonate buffer",4.7 ± 0.7 h⁻¹
same,"KH1obs, glyoxal aldehyde carbon",[3],97±7
same,t1/2 of conversion of trypsin-bound inhibitor to α-hydroxycarboxylic acid,trypsin [4],2.9 h
NCCCC[C@H](NC(=O)OCc1ccccc1)[13C](=O)C=O [Z-Lys-^13COCHO],Half life of Schiff base formation allowing for pH 7.0 instead of 7.2,[2]; corrected to pH 7.2,14.5 h
same,Half life of Schiff base formation,[2]; pH 7.0,23.0 h
same,1st order rate constant of Schiff base formation,"[2]; pH 7.0, 25 °C, 20 mM potassium phosphate buffer",0.030±0.004 h^−^1
